Screens as filed in PubChem BioAssay.
DAT uptake mod = human DAT dopamine uptake with cocaine, either direction; 1.3% of 110,000 active; B-score at 10 µM; LLC-PK1 hDAT cells, [14C]-dopamine uptake with cocaine IC80; actives deviate in either direction;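 active = Z score or B-score, a plate-position-corrected score, falls beyond the plate's 99.7% confidence bounds, in either direction; inactive = both scores lie inside the 99.7% bounds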;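 note: scored against the spread of the other compound wells on the same plate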
MMP-13 inhibitor = blocks human MMP13 activity. 0.07% of 65,000 active. MMP-13 fTHP FRET cleavage, Mca fluorescence. inhibition, % at 4 µM. P45452;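 active = inhibition above the mean of compound-free control plate wells plus 3 SD, cut at about 14% in these data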;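 note: 0% = DMSO wells and 100% = wells with reference MMP-13 inhibitor after basal subtraction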
AP ELISA ortho = alternative pathway complement inhibition, orthogonal assay | Human serum alternative complement pathway, LPS-coated ELISA, C3 deposition; tested in compound mixtures | inhibition, % at 5 µM | 0.08% of 62,000 active | AID 1235;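 active = inhibition above 30% in each of the two pooled mixtures holding the compound, so the lower value exceeds 30%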;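 note: 0% = serum in Mg-EGTA without compound and 100% = EDTA serum blank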
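Test system: human serum alternative complement pathway, C3 deposition on LPS-coated wells; also added: Plate-bound LPS; doses: 5 µM per compound in ten-compound mixtures; schedule: 1 h at 37 °C; detection: Anti-C3 ELISA, OD 450 nm; evaluation: percent inhibition of C3 deposition onto LPS; repeats: two pool placements per compound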
Calb biofilm kill = kills Candida albicans biofilms; inhibition, % at 6 µM; C. albicans biofilm + clotrimazole, Alamar Blue; 0.14% of 85,000 active; AID 834;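 active = inhibition above 20%; inactive = inhibition below 20%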;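 note: preformed 24 hr biofilms exposed to compound for 48 hr; 0% = biofilm without compound and 100% = blank killed by clotrimazole plus chlorhexidine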
D1 mod = allosterically modulates the human D1 dopamine receptor. HEK293 D1, CRE-luciferase, dopamine EC30 potentiation; actives deviate in either direction. B-score at 10 µM. 5.9% of 58,000 active;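 active = luminescence count or its row- and column-corrected plate score outside the 99.7% band of the plate's sample wells, on either side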
Target sequence (P21728 whole entry, looked up): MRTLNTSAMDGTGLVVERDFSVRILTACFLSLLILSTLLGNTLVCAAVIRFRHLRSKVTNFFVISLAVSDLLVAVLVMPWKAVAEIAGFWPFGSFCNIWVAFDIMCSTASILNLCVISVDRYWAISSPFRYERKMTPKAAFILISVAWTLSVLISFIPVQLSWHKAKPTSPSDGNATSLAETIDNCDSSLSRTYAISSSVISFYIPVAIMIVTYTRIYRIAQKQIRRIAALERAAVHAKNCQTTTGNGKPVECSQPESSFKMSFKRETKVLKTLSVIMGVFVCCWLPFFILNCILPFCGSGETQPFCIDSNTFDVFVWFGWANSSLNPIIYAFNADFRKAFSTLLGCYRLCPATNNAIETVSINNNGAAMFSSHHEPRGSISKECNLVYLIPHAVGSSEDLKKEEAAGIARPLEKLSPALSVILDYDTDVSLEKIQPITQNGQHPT
* marks the source's active call; other numbers are inactive results. The full list was thinned out, with hits kept by preference.

How did CCN(CC)S(=O)(=O)c1ccc(NC(=O)C(C)N(c2ccccc2)S(C)(=O)=O)cc1 (stereo unspecified) do in these assays?
DAT uptake mod: 2.5*; Calb biofilm kill: 2

How did COc1ccc(N(C(=O)Cn2nnc3ccccc32)C(C(=O)NCc2ccco2)c2ccc(C)o2)cc1 (stereo unspecified) do in these assays?
DAT uptake mod: 3.1*; MMP-13 inhibitor: 1; AP ELISA ortho: 28; Calb biofilm kill: 8; D1 mod: -0.18

How did CC(CCc1ccco1)NC(=O)c1cc2c(-c3ccccc3F)nn(C)c2s1 (stereo unspecified) do in these assays?
DAT uptake mod: 2.9*; MMP-13 inhibitor: -28; AP ELISA ortho: 7; Calb biofilm kill: 12; D1 mod: 0.25

Results for CS(=O)(=O)N1CCCC(c2nc(-c3ccc(S(=O)(=O)NCc4ccccc4)cc3)no2)C1 (stereo unspecified) ?
DAT uptake mod: -0.021; MMP-13 inhibitor: 4; AP ELISA ortho: 4; Calb biofilm kill: 6; D1 mod: -3*

How did C[C@@H]1CC[C@@]2(O[C@@H](CCO)C[C@H](O)[C@H]2O)O1 do in these assays?
DAT uptake mod: 0.12

How did CN(C(=O)CSc1nc2ccccc2n1CCc1ccccc1)C1CCS(=O)(=O)C1 (stereo unspecified) do in these assays?
DAT uptake mod: 1.4; MMP-13 inhibitor: 1; AP ELISA ortho: 17; Calb biofilm kill: 6; D1 mod: -0.66

What do the screens show for `Cc1ccc(CNC(=O)c2cc3c(=O)n4ccccc4nc3n(Cc3ccco3)c2=N)cc1`?
DAT uptake mod: -2.7*; MMP-13 inhibitor: -246; Calb biofilm kill: 0

What do the screens show for `Cc1onc(-c2c(F)cccc2Cl)c1C(=O)N1CCc2ccccc2C1`?
DAT uptake mod: 0.3; MMP-13 inhibitor: -2; AP ELISA ortho: 7; Calb biofilm kill: 10; D1 mod: -3.5*

What do the screens show for `CCOC(=O)c1[nH]c(C)c(C(=O)NCCCN2CCOCC2)c1C`?
DAT uptake mod: -5*; MMP-13 inhibitor: -6; AP ELISA ortho: 12; Calb biofilm kill: 10; D1 mod: -0.53

How did CCCCN1C2=NCCCN2c2ccccc21 do in these assays?
DAT uptake mod: -0.11; Calb biofilm kill: 5

What do the screens show for `Cc1c(Br)c([N+](=O)[O-])nn1C(C)C(=O)NCc1cccs1` (stereo unspecified)?
DAT uptake mod: -9.4*

How did CC1=C(C)C(=O)NC(Nc2nc(C)c3cc(C)cc(C)c3n2)N1 (stereo unspecified) do in these assays?
MMP-13 inhibitor: 0; AP ELISA ortho: 0; Calb biofilm kill: -3; D1 mod: -3.2*

Results for CC(=O)c1cccc(NC(=O)Nc2c(C)nn(C)c2C)c1 ?
DAT uptake mod: 2.1*; MMP-13 inhibitor: 2; AP ELISA ortho: 7; Calb biofilm kill: 4; D1 mod: 2.1

Results for O=C(CSCCO)Nc1ccc(C2CCCCC2)cc1 ?
DAT uptake mod: 3.1*; MMP-13 inhibitor: 5; AP ELISA ortho: -10; Calb biofilm kill: 2; D1 mod: -1.3

Results for Cn1cccc1Cc1nnc(SCC(=O)Nc2cccc(F)c2)n1CCc1ccccc1 ?
DAT uptake mod: 2.1*; MMP-13 inhibitor: 7; AP ELISA ortho: -1; Calb biofilm kill: -1; D1 mod: -0.16

What do the screens show for `N#CC(=C1CCCC1)c1nc(-c2ccccc2)cs1`?
DAT uptake mod: 0.042; Calb biofilm kill: 7

How did CC(=O)SCC[N+](C)(C)C do in these assays?
DAT uptake mod: -0.22

Results for CCC(=O)Nc1cccc(C2=NOC3(C2)C[C@H](C(N)=O)N(C(=O)CC#N)C3)c1 (stereo partly specified) ?
DAT uptake mod: -0.93

What do the screens show for `COc1ccc2c(c1)sc1nc(-c3ccccc3)cn12`?
DAT uptake mod: 0.021; MMP-13 inhibitor: 1; AP ELISA ortho: 4; Calb biofilm kill: 1; D1 mod: -7.3*

Results for O=C(NCC1CCCO1)c1onc(CSc2cccc3ccccc23)c1C(=O)O (stereo unspecified) ?
DAT uptake mod: -0.69

What do the screens show for `O=C(NCCc1ccc(Cl)cc1)C1CCCN(S(=O)(=O)c2cnc[nH]2)C1` (stereo unspecified)?
DAT uptake mod: 0.24; MMP-13 inhibitor: 1; AP ELISA ortho: 7; Calb biofilm kill: 25*; D1 mod: -0.14

How did COc1cc(SC)ccc1C(=O)Nc1ccc2c(c1)OCCO2 do in these assays?
DAT uptake mod: 3.4*; MMP-13 inhibitor: 2; AP ELISA ortho: 3; Calb biofilm kill: -6; D1 mod: -4.2*

Results for CC1(C)Cc2c(sc3c2C(=O)N(c2ccccc2)C2=NCCN23)CS1 ?
DAT uptake mod: -0.0088; Calb biofilm kill: 1

Results for C[C@@H]1CC[C@H]2C(=O)N3[C@@H](CC[C@@H](C)[C@@H]3c3ccc(Br)cc3)C(=O)N2[C@H]1c1ccc(Br)cc1 ?
DAT uptake mod: -0.089

Results for COCCNC(=O)C1c2ccccc2C(=O)N(CCOC)C1c1ccc(F)cc1 (stereo unspecified) ?
DAT uptake mod: -7.6*; MMP-13 inhibitor: 5; AP ELISA ortho: -1; Calb biofilm kill: 5; D1 mod: -0.37

How did O=C(Nc1cnc2ccccc2c1)c1ccco1 do in these assays?
DAT uptake mod: -0.29; MMP-13 inhibitor: 5; Calb biofilm kill: 1; D1 mod: -4.5*

How did Cc1onc(-c2ccccc2)c1C(=O)Nc1nc2c(s1)CCCC2 do in these assays?
DAT uptake mod: -0.05; MMP-13 inhibitor: 4; AP ELISA ortho: -23; Calb biofilm kill: -2; D1 mod: 0.053

How did CCOC(=O)Cn1c2c(c(=N)c3c1CCC3)CCC2 do in these assays?
DAT uptake mod: 0.2; MMP-13 inhibitor: 5; AP ELISA ortho: 5; Calb biofilm kill: 9; D1 mod: -1.8

Results for COC(=O)[C@H](Cc1ccccc1)NC(=O)NCCC1=CCCCC1 ?
DAT uptake mod: -0.33; Calb biofilm kill: 2

How did CCn1c(=N)n(CC(O)c2ccccc2)c2ccccc21 (stereo unspecified) do in these assays?
DAT uptake mod: -0.63; Calb biofilm kill: 5

How did COc1ccc(C2C3=C(CCCC3=O)Nc3nc(-c4cc(OC)c(OC)c(OC)c4)nn32)cc1OC (stereo unspecified) do in these assays?
DAT uptake mod: 4*; MMP-13 inhibitor: 5; AP ELISA ortho: 14; Calb biofilm kill: 0; D1 mod: -3*

How did CC(=O)C1=C(C)NC(SCC(N)=O)=C(C#N)C1c1sccc1C (stereo unspecified) do in these assays?
DAT uptake mod: 6.9*; Calb biofilm kill: 7

Results for NC(=O)c1sc2nc3c(c(-c4cccs4)c2c1N)CCCCC3 ?
Calb biofilm kill: 6

Results for COc1ccc(N2CCN(C(=O)COc3ccccc3)CC2)cc1 ?
DAT uptake mod: 1.9*; MMP-13 inhibitor: 0; AP ELISA ortho: -6; Calb biofilm kill: 11; D1 mod: 0.43

How did c1ccc(CCn2c(C3CC3)nc3ccccc32)cc1 do in these assays?
DAT uptake mod: -0.38; Calb biofilm kill: 9

How did O=S(=O)(c1ccccc1C(F)(F)F)N1CCC(n2cnc3ccccc32)CC1 do in these assays?
DAT uptake mod: 2.7*; Calb biofilm kill: -4

What do the screens show for `O=C(Nc1nc2ccccc2[nH]1)C1CCCO1` (stereo unspecified)?
DAT uptake mod: -0.98; MMP-13 inhibitor: 1; AP ELISA ortho: 13; Calb biofilm kill: 2; D1 mod: -0.014
